Active and inactive are the calls of the source.
Experiments:
[1] = molecular target: T1, von Hippel-Lindau disease tumor suppressor/E3 ubiquitin-protein ligase XIAP (Homo sapiens) (UniProt P98170+P40337); assay: PROTAC activity at VHL/IAP in human MM1.S cells assessed as induction of XIAP degradation at 100 nM incubated for 3 hrs by diaPASEF-based analysis; assay type: cell-based
In short: (§1)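 MM.1S cells treated with DMSO or 0.1 μM for 3 h (four biological replicates); urea lysis, reduction/alkylation, LysC then trypsin digestion, diaPASEF on timsTOF Pro2; label-free quantification, missing values imputed from Gaussian distribution, log2 fold change vs DMSO with limma statistics.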

[2] = molecular target: T1, von Hippel-Lindau disease tumor suppressor/E3 ubiquitin-protein ligase XIAP (Homo sapiens); assay: PROTAC activity at VHL/IAP in human MM1.S cells assessed as induction of XIAP degradation at 0.1 uM measured after 3 hrs by western blot analysis; assay type: cell-based
In short: (§2)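 Time course in MM.1S cells at 0.1 μM; protein levels at sampled time points by immunoblot (SDS-PAGE, PVDF, ECL) with densitometry.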

[3] = molecular target: T2, von Hippel-Lindau disease tumor suppressor/Baculoviral IAP repeat-containing protein 2 (Homo sapiens) (UniProt Q13490+P40337); assay: PROTAC activity at VHL/IAP in human MM1.S cells assessed as induction of cIAP1 degradation at 100 nM incubated for 3 hrs by diaPASEF-based analysis; assay type: cell-based; in short: as §1
T2 sequence (P40337 whole entry, looked up): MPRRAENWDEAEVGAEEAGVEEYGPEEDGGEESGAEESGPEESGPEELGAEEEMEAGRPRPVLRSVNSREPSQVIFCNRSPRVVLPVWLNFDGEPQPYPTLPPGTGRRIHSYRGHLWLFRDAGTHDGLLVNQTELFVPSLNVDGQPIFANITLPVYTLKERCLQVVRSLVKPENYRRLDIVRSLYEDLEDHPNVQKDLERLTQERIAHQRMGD
T2 sequence (Q13490 whole entry, looked up): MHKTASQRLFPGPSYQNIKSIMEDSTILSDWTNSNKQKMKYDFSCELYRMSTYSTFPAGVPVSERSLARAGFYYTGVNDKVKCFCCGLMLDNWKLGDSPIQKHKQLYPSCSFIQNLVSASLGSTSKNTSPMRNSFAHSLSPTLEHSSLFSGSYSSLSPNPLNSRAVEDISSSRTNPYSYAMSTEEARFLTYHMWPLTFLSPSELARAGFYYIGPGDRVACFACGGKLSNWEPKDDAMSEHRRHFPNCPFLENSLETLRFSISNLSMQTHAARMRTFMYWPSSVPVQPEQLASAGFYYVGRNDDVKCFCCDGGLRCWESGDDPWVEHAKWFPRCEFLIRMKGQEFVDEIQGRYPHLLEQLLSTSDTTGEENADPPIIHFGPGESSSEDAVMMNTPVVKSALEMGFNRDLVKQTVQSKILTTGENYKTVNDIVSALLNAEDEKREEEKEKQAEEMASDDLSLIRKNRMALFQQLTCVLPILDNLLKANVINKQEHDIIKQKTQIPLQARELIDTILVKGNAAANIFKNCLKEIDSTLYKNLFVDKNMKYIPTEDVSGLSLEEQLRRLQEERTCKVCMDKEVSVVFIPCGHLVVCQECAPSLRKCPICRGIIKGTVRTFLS

[4] = molecular target: T2, von Hippel-Lindau disease tumor suppressor/Baculoviral IAP repeat-containing protein 2 (Homo sapiens); assay: PROTAC activity at VHL/IAP in human MM1.S cells assessed as induction of cIAP1 degradation pretreated for 1 hr with proteasome inhibitor, MG132 followed by incubation with drug for 3 hrs by western blot analysis; assay type: cell-based
[5] = molecular target: T3, von Hippel-Lindau disease tumor suppressor/Baculoviral IAP repeat-containing protein 3 (Homo sapiens) (UniProt Q13489+P40337); assay: PROTAC activity at VHL/IAP in human MM1.S cells assessed as induction of cIAP2 degradation pretreated for 1 hr with ubiquitin-activating inhibitor, MLN7243 followed by incubation with drug for 3 hrs by western blot analysis; assay type: cell-based
T3 sequence (P40337 whole entry, looked up): as the sequence (P40337 whole entry, looked up) above
T3 sequence (Q13489 whole entry, looked up): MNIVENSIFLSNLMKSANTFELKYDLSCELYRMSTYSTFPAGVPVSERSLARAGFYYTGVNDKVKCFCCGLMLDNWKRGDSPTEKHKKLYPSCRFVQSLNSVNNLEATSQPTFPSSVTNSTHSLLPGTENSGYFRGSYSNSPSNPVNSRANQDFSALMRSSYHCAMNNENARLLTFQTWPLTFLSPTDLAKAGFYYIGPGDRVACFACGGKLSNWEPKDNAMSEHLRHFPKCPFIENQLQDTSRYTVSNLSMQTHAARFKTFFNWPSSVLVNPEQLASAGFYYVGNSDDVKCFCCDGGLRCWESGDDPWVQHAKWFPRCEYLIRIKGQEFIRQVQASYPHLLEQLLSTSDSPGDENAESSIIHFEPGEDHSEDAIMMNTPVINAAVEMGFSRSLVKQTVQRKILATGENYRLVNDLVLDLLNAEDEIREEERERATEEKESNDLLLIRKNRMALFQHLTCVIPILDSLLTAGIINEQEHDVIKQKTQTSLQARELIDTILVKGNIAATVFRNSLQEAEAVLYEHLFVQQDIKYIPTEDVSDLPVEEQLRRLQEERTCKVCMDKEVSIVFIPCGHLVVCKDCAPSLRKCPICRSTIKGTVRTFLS

SU-DHL-6 = assay: Cytotoxicity against human SU-DHL-6 cells assessed as reduction in cell viability measured after 96 hrs in presence of TNF-alpha by CellTiter-Glo luminescent assay; assay type: functional, cell-based; settings: SU-DHL-6, 96 h
In short: (§3)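 Cells seeded with compound at indicated concentrations ± TNF-α 1 ng/mL, incubated 96 h at 37 °C; viability by CellTiter-Glo luminescence, normalized to DMSO control; mean ± SD of biological triplicates. NCI-H929 cultured in RPMI-1640/10% FBS with 2-mercaptoethanol and sodium pyruvate; other lines in RPMI-1640/10% FBS, 37 °C, 5% CO2.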

[6] = molecular target: T4, von Hippel-Lindau disease tumor suppressor/IAP (Homo sapiens) (UniProt P98170+Q13489+Q13490+P40337); assay: PROTAC activity at VHL/IAP in human MM1.S cells assessed as induction of VHL30 degradation incubated for 16 hrs by western blot analysis; assay type: cell-based; settings: dose 0.0001-1 µM
T4 sequence (P40337 whole entry, looked up): as the sequence (P40337 whole entry, looked up) above
T4 sequence (P98170 whole entry, looked up): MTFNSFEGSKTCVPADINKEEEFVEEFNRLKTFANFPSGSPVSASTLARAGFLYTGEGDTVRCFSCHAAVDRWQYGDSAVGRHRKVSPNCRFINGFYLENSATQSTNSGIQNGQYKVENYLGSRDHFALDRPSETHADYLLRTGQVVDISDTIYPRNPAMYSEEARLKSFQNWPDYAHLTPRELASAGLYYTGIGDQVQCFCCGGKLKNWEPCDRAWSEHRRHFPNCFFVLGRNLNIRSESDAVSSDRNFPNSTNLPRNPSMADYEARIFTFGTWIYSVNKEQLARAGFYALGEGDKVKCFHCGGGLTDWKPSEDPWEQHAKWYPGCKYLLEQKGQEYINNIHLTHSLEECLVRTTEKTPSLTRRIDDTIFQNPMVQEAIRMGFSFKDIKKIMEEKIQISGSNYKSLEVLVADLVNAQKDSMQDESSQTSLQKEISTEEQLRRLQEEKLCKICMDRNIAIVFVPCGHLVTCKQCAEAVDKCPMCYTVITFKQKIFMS
T4 sequence (Q13489 whole entry, looked up): as the sequence (Q13489 whole entry, looked up) above
T4 sequence (Q13490 whole entry, looked up): as the sequence (Q13490 whole entry, looked up) above
In short: (§4)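 MM.1S cells treated 16 h at 0.1 or 1 μM (or concentration series); lysed, SDS-PAGE, PVDF immunoblot, ECL; densitometry normalized to loading control and DMSO; average of ≥3 independent experiments, DC50 from n = 4 repeats where derived.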

[7] = molecular target: T1, von Hippel-Lindau disease tumor suppressor/E3 ubiquitin-protein ligase XIAP (Homo sapiens); assay: PROTAC activity at VHL/IAP in human MM1.S cells assessed as induction of XIAP degradation incubated for 16 hrs by western blot analysis; assay type: cell-based; in short: as §4
[8] = molecular target: T4, von Hippel-Lindau disease tumor suppressor/IAP (Homo sapiens); assay: PROTAC activity at VHL/IAP in XIAP knock-out human MM1.S cells assessed as induction of VHL30 degradation at 0.1 uM incubated for 16 hrs by western blot analysis; assay type: cell-based
In short: (§5)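 Cas9-expressing MM.1S cells transduced with sgRNA against cIAP1, cIAP2 or XIAP (control sgRNA luciferase; ≥95% transduction by FACS at 48 h); treated 0.1 μM for 16 h; VHL30 measured by immunoblot (SDS-PAGE, PVDF, ECL) with densitometry.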

NCI-H929 = assay: Cytotoxicity against human NCI-H929 cells assessed as reduction in cell viability measured after 96 hrs in presence of TNF-alpha by CellTiter-Glo luminescent assay; assay type: functional, cell-based; settings: NCI-H929, 96 h; in short: as §3
[9] = molecular target: T3, von Hippel-Lindau disease tumor suppressor/Baculoviral IAP repeat-containing protein 3 (Homo sapiens); assay: PROTAC activity at VHL/IAP in human MM1.S cells assessed as induction of cIAP2 degradation incubated for 16 hrs by western blot analysis; assay type: cell-based; in short: as §4
[10] = molecular target: T2, von Hippel-Lindau disease tumor suppressor/Baculoviral IAP repeat-containing protein 2 (Homo sapiens); assay: PROTAC activity at VHL/IAP in human MM1.S cells assessed as induction of cIAP1 degradation incubated for 16 hrs by western blot analysis; assay type: cell-based; in short: as §4
[11] = molecular target: T2, von Hippel-Lindau disease tumor suppressor/Baculoviral IAP repeat-containing protein 2 (Homo sapiens); assay: PROTAC activity at VHL/IAP in human MM1.S cells assessed as induction of cIAP1 degradation pretreated for 1 hr with ubiquitin-activating inhibitor, MLN7243 followed by incubation with drug for 3 hrs by western blot analysis; assay type: cell-based
[12] = molecular target: T1, von Hippel-Lindau disease tumor suppressor/E3 ubiquitin-protein ligase XIAP (Homo sapiens); assay: PROTAC activity at VHL/IAP in human MM1.S cells assessed as induction of XIAP degradation at 1 uM incubated for 16 hrs followed by drug wash-out for 72 hrs by western blot analysis; assay type: cell-based
In short: (§6)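 MM.1S cells given a single exposure to 1 μM, then compound washed out and protein followed up to 72 h by immunoblot with densitometry.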

[13] = molecular target: T2, von Hippel-Lindau disease tumor suppressor/Baculoviral IAP repeat-containing protein 2 (Homo sapiens); assay: PROTAC activity at VHL/IAP in human MM1.S cells assessed as induction of cIAP1 degradation at 1 uM incubated for 16 hrs followed by drug wash-out for 72 hrs by western blot analysis; assay type: cell-based; in short: as §6
[14] = molecular target: T2, von Hippel-Lindau disease tumor suppressor/Baculoviral IAP repeat-containing protein 2 (Homo sapiens); assay: PROTAC activity at VHL/IAP in human MM1.S cells assessed as induction of cIAP1 degradation at 0.1 uM measured after 3 hrs by western blot analysis; assay type: cell-based; in short: as §2
[15] = molecular target: T4, von Hippel-Lindau disease tumor suppressor/IAP (Homo sapiens); assay: PROTAC activity at VHL/IAP in human MM1.S cells assessed as induction of VHL19 degradation at 1 uM incubated for 16 hrs followed by drug wash-out for 72 hrs by western blot analysis; assay type: cell-based; in short: as §6
[16] = molecular target: T1, von Hippel-Lindau disease tumor suppressor/E3 ubiquitin-protein ligase XIAP (Homo sapiens); assay: PROTAC activity at VHL/IAP in human MM1.S cells assessed as induction of XIAP degradation pretreated for 1 hr with ubiquitin-activating inhibitor, MLN7243 followed by incubation with drug for 3 hrs by western blot analysis; assay type: cell-based
[17] = molecular target: T4, von Hippel-Lindau disease tumor suppressor/IAP (Homo sapiens); assay: PROTAC activity at VHL/IAP in cIPA1 knock-out human MM1.S cells assessed as induction of VHL30 degradation at 0.1 uM incubated for 16 hrs by western blot analysis; assay type: cell-based; in short: as §5
[18] = molecular target: T3, von Hippel-Lindau disease tumor suppressor/Baculoviral IAP repeat-containing protein 3 (Homo sapiens); assay: PROTAC activity at VHL/IAP in human MM1.S cells assessed as induction of cIAP2 degradation at 0.1 uM measured after 3 hrs by western blot analysis; assay type: cell-based; in short: as §2
[19] = molecular target: T4, von Hippel-Lindau disease tumor suppressor/IAP (Homo sapiens); assay: PROTAC activity at VHL/IAP in human MM1.S cells assessed as induction of VHL30 degradation at 1 uM incubated for 16 hrs followed by drug wash-out for 72 hrs by western blot analysis; assay type: cell-based; in short: as §6
[20] = molecular target: T4, von Hippel-Lindau disease tumor suppressor/IAP (Homo sapiens); assay: PROTAC activity at VHL/IAP in cIPA2 knock-out human MM1.S cells assessed as induction of VHL30 degradation at 0.1 uM incubated for 16 hrs by western blot analysis; assay type: cell-based; in short: as §5
[21] = molecular target: T4, von Hippel-Lindau disease tumor suppressor/IAP (Homo sapiens); assay: PROTAC activity at VHL/IAP in human MM1.S cells assessed as induction of VHL30 degradation at 0.1 uM measured after 6 hrs by western blot analysis; assay type: cell-based; in short: as §2
[22] = molecular target: T3, von Hippel-Lindau disease tumor suppressor/Baculoviral IAP repeat-containing protein 3 (Homo sapiens); assay: PROTAC activity at VHL/IAP in human MM1.S cells assessed as induction of cIAP2 degradation at 1 uM incubated for 16 hrs followed by drug wash-out for 72 hrs by western blot analysis; assay type: cell-based; in short: as §6
[23] = molecular target: T1, von Hippel-Lindau disease tumor suppressor/E3 ubiquitin-protein ligase XIAP (Homo sapiens); assay: PROTAC activity at VHL/IAP in human MM1.S cells assessed as induction of XIAP degradation at 1 uM incubated for 16 hrs followed by drug wash-out for 72 hrs and later treated with VHL inhibitor, VH298 by western blot analysis; assay type: cell-based
[24] = molecular target: T3, von Hippel-Lindau disease tumor suppressor/Baculoviral IAP repeat-containing protein 3 (Homo sapiens); assay: PROTAC activity at VHL/IAP in human MM1.S cells assessed as induction of cIAP2 degradation pretreated for 1 hr with proteasome inhibitor, MG132 followed by incubation with drug for 3 hrs by western blot analysis; assay type: cell-based
[25] = molecular target: T1, von Hippel-Lindau disease tumor suppressor/E3 ubiquitin-protein ligase XIAP (Homo sapiens); assay: PROTAC activity at VHL/IAP in human MM1.S cells assessed as induction of XIAP degradation pretreated for 1 hr with proteasome inhibitor, MG132 followed by incubation with drug for 3 hrs by western blot analysis; assay type: cell-based

T1 sequence (P40337 whole entry, looked up): as the sequence (P40337 whole entry, looked up) above
T1 sequence (P98170 whole entry, looked up): as the sequence (P98170 whole entry, looked up) above

CN[C@@H](C)C(=O)N[C@H](C(=O)N1C[C@@H](Oc2cccc(OCCCCC(=O)N[C@H](C(=O)N3C[C@H](O)C[C@H]3C(=O)N[C@@H](C)c3ccc(-c4scnc4C)cc3)C(C)(C)C)c2)C[C@H]1C(=O)N[C@@H]1CCCc2ccccc21)C1CCCCC1
8 nM: IC50 (NCI-H929)
1.6 nM: IC50 (SU-DHL-6)
active: Activity [1] | Activity [3] | Activity [6] Dose-Dependent Effect | Activity [7] Dose-Dependent Effect | Activity [8] | Activity [9] Dose-Dependent Effect | Activity [10] Dose-Dependent Effect | Activity [12] | Activity [13] | Activity [17] | Activity [20] | Activity [21] | Activity [22]
inactive: Activity [4] | Activity [5] | Activity [11] | Activity [15] | Activity [16] | Activity [19] | Activity [23] | Activity [24] | Activity [25]
100%: Activity [2] | Activity [14] | Activity [18]

From ChEMBL document CHEMBL5338733, “Heterobifunctional Ligase Recruiters Enable pan-Degradation of Inhibitor of Apoptosis Proteins” (J Med Chem, 2023)
